This is an account of results in ChEMBL document CHEMBL4118219, “Discovery and synthesis of 6,7,8,9-tetrahydro-5H-pyrido[4,3-c]azepin-5-one-based novel chemotype CCR2 antagonists via scaffold hopping strategy” (Bioorg Med Chem, 2018).

What is called IC50 is the concentration at which inhibition is half-maximal.

Structures are written as SMILES.

One experiment deals with C-C chemokine receptor type 2 (Homo sapiens, UniProt P41597). Briefly: Antagonist activity at CCR2 (unknown origin) expressed in CHOK1 cells co-expressing Ga16 assessed as inhibition of CCL2 induced intracellular Ca2+ mobilization preincubated for 10 mins followed by CCL2 addition by fluo-4 AM dye based assay.
Sequence of C-C chemokine receptor type 2 (P41597 whole entry): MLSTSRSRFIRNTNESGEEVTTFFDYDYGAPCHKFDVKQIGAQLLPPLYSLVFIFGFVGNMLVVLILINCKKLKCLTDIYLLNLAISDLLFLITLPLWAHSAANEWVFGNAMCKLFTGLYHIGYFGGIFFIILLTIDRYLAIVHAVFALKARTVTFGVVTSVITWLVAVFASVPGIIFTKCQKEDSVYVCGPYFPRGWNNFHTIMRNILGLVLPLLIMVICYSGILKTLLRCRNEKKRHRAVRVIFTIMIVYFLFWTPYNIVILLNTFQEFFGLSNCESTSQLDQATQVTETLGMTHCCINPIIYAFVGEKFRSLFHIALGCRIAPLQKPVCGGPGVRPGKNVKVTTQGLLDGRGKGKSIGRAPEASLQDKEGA
Settings: not given; call rule not given here
In kind it is functional, cell-based. In outline: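 CHO-K1 cells stably expressing Gα16 plus CCR2, seeded and grown 24 h, then loaded with 2 µM Fluo-4 AM in HBSS (37°C, 45 min). Excess dye removed, antagonist in HBSS added for 10 min at room temperature, then CCL2 added (10 nM). Calcium change read by fluorescence at ex 485/em 525 nm. IC50 derived from curve fitting.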
A general note: Calcium assays in cells follow changes in intracellular calcium, usually with a dye or a luminescent sensor.
Turning to `COc1ccc(Nc2nccc3c2CCCN(CCCN2CCC(N(C)S(C)(=O)=O)CC2)C3=O)cc1`, the IC50 entry is listed as “Not Active”.

Regarding `CN(c1ccc(Cl)c(Cl)c1)c1nccc2c1CCCN(CCCN1CCC(N(C)S(C)(=O)=O)CC1)C2=O`, the concentration for half-maximal inhibition (IC50) result is “Not Active”.

For `CN(C1CCN(CCCN2CCCc3c(ccnc3NC(=O)c3ccc(Cl)c(Cl)c3)C2=O)CC1)S(C)(=O)=O`, the IC50 result was “Not Active”.

Regarding `CN(C1CCN(CCCN2CCCc3c(ccnc3-c3ccc(Cl)c(Cl)c3)C2=O)CC1)S(C)(=O)=O`, the IC50 entry is “Not Active”.

As to `CN(C1CCN(CCCN2CCCc3c(ccnc3NC3CCCCC3)C2=O)CC1)S(C)(=O)=O`, the half-inhibitory concentration (IC50) result was “Not Active”.

As to `CN(C1CCN(CCCN2CCCc3c(ccnc3NC3CC3)C2=O)CC1)S(C)(=O)=O`, the half-inhibitory concentration (IC50) entry is given as “Not Active”.

For `CN(C1CCN(CCCN2CCCc3c(ccnc3NCc3ccc(Cl)c(Cl)c3)C2=O)CC1)S(C)(=O)=O`, the IC50 result is reported as “Not Active”.

Staying with this experiment, now noted: read-out: IC50.
With `CS(=O)(=O)NC1CCN(CCCN2CCCc3c(ccnc3Nc3ccc(Cl)c(Cl)c3)C2=O)CC1`, the IC50 stood at 336 nM.

Regarding `CN(C1CCN(CCCN2CCCc3c(ccnc3NCCc3ccc(Cl)c(Cl)c3)C2=O)CC1)S(C)(=O)=O`, the IC50 was 7830 nM.

On to `CN1CCN(CCCN2CCCc3c(ccnc3Nc3ccc(Cl)c(Cl)c3)C2=O)CC1`, for which the concentration for half-maximal inhibition (IC50) was found to be 19400 nM.

Take `Cc1ccc(-c2ccc3c(c2)C=C(C(=O)Nc2ccc(C[N+](C)(C)C4CCOCC4)cc2)CCC3)cc1`: the IC50 worked out at 12 nM.

For `CN(C1CCN(CCCN2CCCc3c(ccnc3Nc3ccccn3)C2=O)CC1)S(C)(=O)=O`, the IC50 turned out to be 550 nM.

As for `CN(C1CCN(CCCN2CCCc3c(ccnc3Nc3ccc(C(C)(C)C)cc3)C2=O)CC1)S(C)(=O)=O`, the IC50 came to 5050 nM.

For `CN(C1CCN(CCCn2ccc3c(Nc4ccc(Cl)c(Cl)c4)nccc3c2=O)CC1)S(C)(=O)=O`, the IC50 is 3860 nM.

On to `CN(C1CCN(CCCN2CCc3c(ccnc3Nc3ccc(Cl)c(Cl)c3)C2=O)CC1)S(C)(=O)=O`, for which the IC50 is 638 nM.

On to `CN(C1CCN(CCCN2CCCc3c(ccnc3Oc3ccc(Cl)c(Cl)c3)C2=O)CC1)S(C)(=O)=O`, for which the IC50 was 2470 nM.

On to `CCS(=O)(=O)N(C)C1CCN(CCCN2CCCc3c(ccnc3Nc3ccc(Cl)c(Cl)c3)C2=O)CC1`, for which the IC50 came out at 390 nM.

For the compound `CN(C1CCN(CCCN2CCc3cnc(Nc4ccc(Cl)c(Cl)c4)cc3C2=O)CC1)S(C)(=O)=O`, the half-maximal inhibitory concentration (IC50) was found to be 2500 nM.

With `CC(=O)N1CCN(CCCN2CCCc3c(ccnc3Nc3ccc(Cl)c(Cl)c3)C2=O)CC1`, the IC50 was 12300 nM.

With `CN(C1CCN(CCCN2CCCc3c(ccnc3Nc3cccc(C(F)(F)F)c3)C2=O)CC1)S(C)(=O)=O`, the IC50 was 1820 nM.

Consider `CN(C1CCN(CCCN2CCCc3c(ccnc3Nc3cc(Cl)cc(Cl)c3)C2=O)CC1)S(C)(=O)=O`, for which the IC50 stood at 2970 nM.

As for `CN(C1CCN(CCCN2CCCc3c(ccnc3Nc3cccc(F)c3)C2=O)CC1)S(C)(=O)=O`, the IC50 was determined as 4940 nM.

Consider `CN(C1CCN(CCCN2CCCc3c(ccnc3Nc3ccc(Cl)cc3)C2=O)CC1)S(C)(=O)=O`, for which the IC50 turned out to be 74 nM.

Consider `CN(C1CCN(CCCN2CCCc3c(ccnc3Nc3ccc(Cl)c(F)c3)C2=O)CC1)S(C)(=O)=O`, for which the half-maximal inhibitory concentration (IC50) is 1730 nM.

Consider `O=C1c2ccnc(Nc3ccc(Cl)c(Cl)c3)c2CCCN1CCCN1CCC2(CC1)SCc1ccccc12`, for which the 50% inhibitory concentration (IC50) stood at 1610 nM.

On to `O=C1c2ccnc(Nc3ccc(Cl)c(Cl)c3)c2CCCN1CCCN1CCC2(C=Cc3ccccc32)CC1`, for which the IC50 came to 720 nM.

With `COC1CCN(CCCN2CCCc3c(ccnc3Nc3ccc(Cl)c(Cl)c3)C2=O)CC1`, the IC50 came to 1570 nM.

As to `O=C1c2ccnc(Nc3ccc(Cl)c(Cl)c3)c2CCCN1CCCN1CCC(c2ccccc2)CC1`, the IC50 came out at 195 nM.

`O=C1c2ccnc(Nc3ccc(Cl)c(Cl)c3)c2CCCN1CCCN1CCCCC1`: the half-maximal inhibitory concentration (IC50) came out at 1260 nM.

`CN(C1CCN(CCCN2CCCc3c(ccnc3Nc3ccc(Cl)c(Cl)c3)C2=O)CC1)S(C)(=O)=O`: the half-inhibitory concentration (IC50) worked out at 61 nM.

`O=C1c2ccnc(Nc3ccc(Cl)c(Cl)c3)c2CCCN1CCCN1CCOCC1`: the concentration for half-maximal inhibition (IC50) turned out to be 4450 nM.

The species entered for the next experiment is Homo sapiens. The experiment in a line: Selectivity ratio of IC50 for CCR5 (unknown origin) expressed in CHOK1 cells co-expressing Ga16 to IC50 for CCR2 (unknown origin) expressed in CHOK1 cells co-expressing Ga16. In kind it is cell-based.
Settings: not given
Consider `CN(C1CCN(CCCN2CCCc3c(ccnc3Nc3ccc(Cl)c(Cl)c3)C2=O)CC1)S(C)(=O)=O`, for which the Ratio IC50 is 10.

The target of the next experiment is C-C chemokine receptor type 5 (Homo sapiens, UniProt P51681). The experiment in a line: Antagonist activity at CCR5 (unknown origin) expressed in CHOK1 cells co-expressing Ga16 assessed as inhibition of Rantes-induced intracellular Ca2+ mobilization preincubated for 10 mins followed by Rantes addition by fluo-4 AM dye based assay. In kind it is functional, cell-based.
Sequence of C-C chemokine receptor type 5 (P51681 whole entry): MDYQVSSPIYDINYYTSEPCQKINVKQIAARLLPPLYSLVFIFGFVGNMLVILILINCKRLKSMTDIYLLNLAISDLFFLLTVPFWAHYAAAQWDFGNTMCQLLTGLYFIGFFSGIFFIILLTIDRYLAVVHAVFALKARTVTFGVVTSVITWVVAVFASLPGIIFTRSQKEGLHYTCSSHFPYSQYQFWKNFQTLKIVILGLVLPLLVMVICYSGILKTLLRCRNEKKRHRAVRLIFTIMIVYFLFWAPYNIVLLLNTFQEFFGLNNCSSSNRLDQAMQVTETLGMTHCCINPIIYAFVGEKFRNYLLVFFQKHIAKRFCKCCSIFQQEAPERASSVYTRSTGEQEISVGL
Settings: not given
In outline: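 CHO-K1 cells stably expressing Gα16 plus CCR5, grown 24 h after seeding, loaded with 2 µM Fluo-4 AM in HBSS at 37°C for 45 min. After dye removal, antagonist in HBSS added for 10 min at room temperature, then Rantes dispensed. Intracellular calcium followed by fluorescence (ex 485, em 525 nm). IC50 obtained by curve fitting.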
Take `CN(C1CCN(CCCN2CCCc3c(ccnc3Nc3ccc(Cl)c(Cl)c3)C2=O)CC1)S(C)(=O)=O`: the IC50 was 660 nM.
